# Experimental data taken from article PMC2610486 (Bioorganic & medicinal chemistry, 2008).
# Assays:
# [1] = target: T1, Cyp4F2 (tocopherol-ω-hydroxylase) (Homo sapiens, UniProt P78329); assay: Inhibition of γ-tocopherol metabolism; assay type: cell-based; conditions: HepG2 cells; at concentrations as low as 250 nM
# T1 sequence (P78329 5-520): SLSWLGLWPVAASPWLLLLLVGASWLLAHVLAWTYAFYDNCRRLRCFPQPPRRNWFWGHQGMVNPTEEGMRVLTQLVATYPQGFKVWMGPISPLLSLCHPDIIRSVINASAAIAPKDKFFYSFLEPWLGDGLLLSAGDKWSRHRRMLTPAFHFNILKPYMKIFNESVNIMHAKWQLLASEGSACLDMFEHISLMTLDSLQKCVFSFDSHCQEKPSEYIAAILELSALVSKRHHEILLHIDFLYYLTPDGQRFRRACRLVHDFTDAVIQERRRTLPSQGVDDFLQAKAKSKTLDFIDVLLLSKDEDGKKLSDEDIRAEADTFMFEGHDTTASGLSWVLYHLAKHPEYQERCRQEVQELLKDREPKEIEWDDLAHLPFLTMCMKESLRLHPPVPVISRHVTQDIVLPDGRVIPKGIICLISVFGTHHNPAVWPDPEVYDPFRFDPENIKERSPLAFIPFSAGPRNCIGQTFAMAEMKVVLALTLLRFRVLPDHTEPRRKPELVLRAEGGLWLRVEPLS
# HepG2 cells = assay type: cell-based, human; conditions: HepG2 cultures
# tocopherol ω-hydroxylase = assay: Tissue enrichment in δ-tocopherol in mice fed δ-tocopherol with or without 1; assay type: in vivo, mouse
# In short: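 Two groups of three male FVB/N mice were fed 10 days on ground chow with δ-tocopherol (6000 mg/kg diet), with or without test compound (500 mg/kg diet). Compound in ethanol and δ-tocopherol were premixed in diglyceride oil, then added to chow. Mice were fasted 5 h and euthanised. Plasma, liver and bile tocopherols were measured by GC-MS with d9-α-tocopherol internal standard. Results are δ-/α-tocopherol ratios, given as means and SD.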
# CYP3A4 = CYP3A4 (Homo sapiens, UniProt P08684); assay: Testosterone-6-hydroxylase activity in HepG2/C3A cell culture; assay type: cell-based; conditions: HepG2/C3A cultures; 50 µM testosterone, 48 hr
# In short: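 Confluent HepG2 cultures were pre-incubated 4 h with test compound or ethanol control, then 50 µM testosterone was added. After 48 h incubation, medium was extracted with ethyl acetate and 6-hydroxytestosterone, as its trimethylsilyl ether, was quantified by GC-MS. Results are percent inhibition, given as means and standard deviation.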
# [2] = male FVB/N mice, 500 mg 1 per kg diet with δ-tocopherol 6000 mg per kg diet, 10 days, P<0.05
# Sequence of CYP3A4 (P08684 whole entry): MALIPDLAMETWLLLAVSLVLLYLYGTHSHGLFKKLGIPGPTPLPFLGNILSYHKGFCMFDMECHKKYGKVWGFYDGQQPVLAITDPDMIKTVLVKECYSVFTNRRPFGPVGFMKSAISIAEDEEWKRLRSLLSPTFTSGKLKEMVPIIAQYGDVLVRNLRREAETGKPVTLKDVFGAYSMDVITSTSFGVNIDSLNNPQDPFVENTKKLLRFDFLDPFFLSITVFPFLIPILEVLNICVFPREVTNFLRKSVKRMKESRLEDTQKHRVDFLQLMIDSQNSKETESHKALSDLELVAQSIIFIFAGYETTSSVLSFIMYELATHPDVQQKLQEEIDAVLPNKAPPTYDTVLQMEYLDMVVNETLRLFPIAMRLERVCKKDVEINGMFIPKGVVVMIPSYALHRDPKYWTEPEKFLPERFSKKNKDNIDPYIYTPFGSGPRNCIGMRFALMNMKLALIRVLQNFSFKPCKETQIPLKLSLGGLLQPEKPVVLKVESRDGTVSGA
Inhibition of γ-tocopherol metabolism [1],Effect on total cell protein (HepG2 cells),Morphology of monolayers (HepG2 cells),Effect on testosterone-6-hydroxylase (CYP3A4) activity (qualitative) (CYP3A4),Compound,Level of δ-tocopherol in mice (tocopherol ω-hydroxylase; 1 at 500 mg per kg of diet that also contained δ-tocopherol),Change in δ-tocopherol / α-tocopherol ratio in bile (tocopherol ω-hydroxylase; [2]),Change in δ-tocopherol / α-tocopherol ratio in liver (tocopherol ω-hydroxylase; [2]),Effect on α-tocopherol status (tocopherol ω-hydroxylase; mice fed δ-tocopherol with or without 1)
complete inhibition,no effect,normal,inhibited,"Cc1c(C)c2c(c(C)c1O)CC[C@@](C)(CCCCCCCCCn1ccnc1)O2 [Compound 1, (R)-2-(9-(1H-imidazol-1-yl)nonyl)-2,5,7,8-tetramethylchroman-6-ol]",raised,tripled,doubling,no evidence that α-tocopherol status was affected
–,–,–,inhibited,"Cc1c(C)c2c(c(C)c1O)CC[C@@](C)(CCCCCCCCCn1cncn1)O2 [Compound 2, (R)-2-(9-(1H-1,2,4-triazol-1-yl)nonyl)-2,5,7,8-tetramethylchroman-6-ol]",–,–,–,–
–,–,–,inhibited,"Cc1c(C)c2c(c(C)c1O)CC[C@@](C)(CCCCCCCCCn1ccnn1)O2 [Compound 3, (R)-2-(9-(1H-1,2,3-triazol-1-yl)nonyl)-2,5,7,8-tetramethylchroman-6-ol]",–,–,–,–
